V1aR counter = agonists of human V1a receptor, primary screen, counter-screen for OXTR agonist project, fluorescence, CHO-V1R cells; 320,000 tested, 0.25% active; activation, % at 3 µM; Fluo-8 calcium fluorescence, agonist mode; 0% DMSO, 100% 3 nM vasopressin; Vasopressin V1a receptor (Homo sapiens), P37288;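 active = activation above the mean activation of all tested compounds plus 3 SD, per screening run, cut at about 20% in these data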;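 note: signal is peak over basal fluorescence ratio across a 100 second FLIPR read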
Target sequence (P37288 whole entry, looked up): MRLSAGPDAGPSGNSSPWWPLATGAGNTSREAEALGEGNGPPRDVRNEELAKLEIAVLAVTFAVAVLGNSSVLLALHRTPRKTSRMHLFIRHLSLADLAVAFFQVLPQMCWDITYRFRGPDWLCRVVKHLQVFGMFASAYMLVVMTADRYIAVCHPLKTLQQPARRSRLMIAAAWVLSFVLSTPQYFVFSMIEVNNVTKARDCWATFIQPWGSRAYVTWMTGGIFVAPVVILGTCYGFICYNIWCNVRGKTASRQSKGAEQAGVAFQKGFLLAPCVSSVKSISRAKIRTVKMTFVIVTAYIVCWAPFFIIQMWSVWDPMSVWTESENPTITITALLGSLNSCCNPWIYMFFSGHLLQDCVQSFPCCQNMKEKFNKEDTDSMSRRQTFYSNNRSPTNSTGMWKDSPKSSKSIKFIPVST
TRPML3 agonist = human TRPML3 channel agonists, primary screen, cell-based, HEK293 TRPML3-YFP, Fluo-8 calcium fluorescence, 3 µM | Mucolipin-3 (Homo sapiens), Q8TDD5 | 100% = the carbachol control signal | activation, % at 3 µM | 220,000 tested, 0.29% active;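 active = activation above its plate's cutoff, the mean activation of the plate's test wells plus 3 SD, cut at about 12% in these data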
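Material: TRPML3-YFP stable HEK293 cells | Dosing: One concentration, 3 µM nominal, 0.3% DMSO | Timing: 125 s total fluorescence read per well | Technique: Fluo-8 calcium dye fluorescence, ex 470-495, em 515-575 nm | Measure: Percent activation from peak-to-basal fluorescence ratio, scaled between DMSO and carbachol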
TRPN1 ag = zebrafish TRPN1 channel agonists, primary screen, cell-based, HEK293, calcium fluorescence; activation, % at 3 µM; HEK293 zebrafish TRPN1-YFP, Fluo-8 calcium fluorescence; 100% = response to 87 µM carbachol; transient receptor potential cation channel N1 (TRPN1/NompC), Danio rerio; 220,000 tested, 0.18% active; AID 1424, 2008;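 active = activation above its plate's cutoff, the mean activation of test wells on that plate plus 3 SD, cut at about 19% in these data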
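Material: zebrafish TRPN1-YFP in HEK293 cells. Doses: one dose of 3 µM, 0.3% DMSO. Incubation: dye 1 h 37 °C plus 30 min RT. Measured by: intracellular calcium fluorescence with Fluo-8.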
OXTR potentiate = human OXTR potentiators, primary screen, fluorescence, CHO-OTR cells, Fluo-8 calcium. Oxytocin receptor (Homo sapiens), P30559. Fluo-8 calcium fluorescence, potentiator mode; 0% = oxytocin EC15, 100% = EC100. activation, % at 3 µM. 320,000 tested, 0.061% active. AID 2445, 2010;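 active = activation above that plate's cutoff, the mean activation of tested compounds plus 3 SD, cut at about 6.6% in these data, passing the limit was not always enough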
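Assay system: CHO cell line stably expressing human OTR | Also added: Oxytocin at about EC15, sub-maximal agonist stimulus | Times: Compound 6 min at room temperature before oxytocin, 100 s read | Measured by: Fluo-8 intracellular calcium fluorescence, ex 470-495, em 515-575 nm | Controls: EC15 oxytocin alone as 0%, 75 nM oxytocin as 100%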
OXTR ag = human OXTR agonists, primary screen, fluorescence, CHO-OTR cells, Fluo-8 calcium; Fluo-8 calcium fluorescence; normalized: DMSO 0%, oxytocin 100%; activation, % at 3 µM; 320,000 tested, 0.32% active; Oxytocin receptor (Homo sapiens), P30559;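 active = activation above the mean of all tested compounds plus 3 SD, cutoff set per screening run, cut at about 20% in these data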;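 note: peak over basal fluorescence ratio from a 100 s FLIPR kinetic read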
OXTR ag confirm = human OXTR agonists, confirmation, fluorescence, CHO-OTR cells, triplicate; shares compounds with OXTR ag; Fluo-8 calcium fluorescence, agonist; activation, % at 3 µM; 390 tested, 20% active;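 active = mean activation above about 20% derived from the earlier single-dose screen, limit read from the data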;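 note: peak over minimum fluorescence ratio per well during a 100 second FLIPR read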
V1aR counter 3x = V1a receptor agonists, calcium signal, counter-screen for OXTR agonist project, triplicate, fluorescence, CHO-V1R cells. shares compounds with OXTR ag. Fluo-8 calcium fluorescence. activation, % at 3 µM. 390 tested, 10% active. AID 434991, 2010;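 active = mean activation over triplicate exceeds the hit threshold set in the earlier primary screen, cut at about 20% in these data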;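 note: peak over basal fluorescence ratio within a 100 second read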
Large screens that a line does not name were inactive (follow-up assays come after a bar, where shown). The list is not random: actives were taken first. Their share in the collection is about 0.59%.

O=C(O)c1ccc(N/N=C/c2cn(Cc3ccc(F)cc3)c3ccccc23)cc1	OXTR ag 20.7 | OXTR ag confirm inactive | V1aR counter 3x inactive
O=C(NN=C1CCCC1)c1sc2ccccc2c1Cl	none
COc1ccc(CNc2ncnc3c2[nH]c2ccccc23)cc1	OXTR ag 26.3 | OXTR ag confirm 22.2 | V1aR counter 3x inactive
COc1cc(/C=N/OCC(=O)Nc2cc(C)on2)ccc1OCc1ccccc1	OXTR ag 24 | OXTR ag confirm inactive | V1aR counter 3x inactive
Cc1ccc(NC(=O)C2CCC(CNC(=O)[C@@H]3Cc4ccccc4CN3)CC2)cc1 (some centres undefined)	none (no result: TRPML3 agonist, TRPN1 ag)
CC[n+]1c(/C=C/C=C/N(C(C)=O)c2ccccc2)sc2cc(OC)ccc21	OXTR ag 29 | OXTR ag confirm 69 | V1aR counter 3x 91
Cc1[nH]c2ccccc2c1/C=N/Nc1ccc([N+](=O)[O-])cc1	OXTR ag 21.3 | OXTR ag confirm 24.5 | V1aR counter 3x 34.6
COc1ccc(NC2CCCN(C(=O)c3cn(C)c4ccccc34)C2)cc1 (centres undefined)	none (no result: TRPML3 agonist, TRPN1 ag)
COc1ccc(NC(=O)c2ccc(NC(=O)CSc3nc(N)cc(=O)[nH]3)cc2)cc1	none (no result: TRPML3 agonist, TRPN1 ag)
Cc1cc(N2CCCCC2)nc(NCc2ccccc2)n1	TRPN1 ag 47, OXTR ag 25 | OXTR ag confirm inactive | V1aR counter 3x inactive
C=CCn1c(SCCCC)nc(O)cc1=O	OXTR ag 33.3 | OXTR ag confirm inactive | V1aR counter 3x inactive
C/C(=N\Nc1nc(Cl)c(Cl)cc1Cl)c1ccc(S(=O)(=O)NCc2ccco2)cc1	none
Cc1c(O)c2c3c(cccc3c1O)C(=O)N(c1ccccc1)C2=O	OXTR ag 24.2 | OXTR ag confirm 29.4 | V1aR counter 3x 34.6
Cc1cc(C)cc(OCC(O)CN2CCC(CN3C(=O)c4cccc5cccc(c45)C3=O)CC2)c1 (centres undefined)	OXTR ag 25 (no result: TRPML3 agonist, TRPN1 ag) | OXTR ag confirm inactive | V1aR counter 3x inactive
O=C(O)c1cccc(NC(=O)c2cn(-c3ccccc3)nc2-c2cc3ccccc3o2)c1	OXTR ag 20.2 | OXTR ag confirm inactive | V1aR counter 3x inactive
CCOC(=O)NC(NCc1cccc(C(F)(F)F)c1)(C(F)(F)F)C(F)(F)F	OXTR ag 24.9 | OXTR ag confirm inactive | V1aR counter 3x inactive
CCOC(=O)c1csc(NC(=O)CSc2nnnn2-c2ccc3c(c2)OCCO3)n1	OXTR ag 23 | OXTR ag confirm inactive | V1aR counter 3x inactive
CCN(CC(=O)Nc1c(F)cccc1F)C(=O)C1CCN(S(=O)(=O)c2ccc(C)cc2C)CC1	none (no result: TRPML3 agonist, TRPN1 ag)
COc1cc(C2NC(=S)NC(c3ccccc3)=C2C(C)=O)cc(Cl)c1OCC(=O)O (centres undefined)	none
Cc1ccc(S(=O)(=O)N2CCN(c3nn(C)c(=O)n(C)c3=O)CC2)cc1C	none (no result: TRPML3 agonist, TRPN1 ag)
O=C(COC(=O)c1ccccc1[N+](=O)[O-])NCCCc1ccccc1	none (no result: TRPML3 agonist, TRPN1 ag)
Oc1ccc(Cl)cc1CNCc1ccc(F)cc1	OXTR ag 27.6 (no result: TRPML3 agonist, TRPN1 ag) | OXTR ag confirm 27.5 | V1aR counter 3x inactive
Cc1ccc(NC(=O)c2cc(S(=O)(=O)N3CCOCC3)cn2C)cc1F	none (no result: TRPML3 agonist, TRPN1 ag)
O=Cc1[nH]c2ccccc2c1N(C(=O)CCl)c1ccc([N+](=O)[O-])cc1	OXTR ag 21 | OXTR ag confirm inactive | V1aR counter 3x inactive
Cc1cc(N2CCCC2)ccc1/C=C1/C(=O)N(C)C(=S)N1C	none
Cc1ccc2c(c1)N(Cc1cccc(C#N)c1)C=NS2(=O)=O	none (no result: TRPML3 agonist, TRPN1 ag)
CC(C(=O)Nc1ccc2c(c1)OCO2)c1ccc([N+](=O)[O-])cc1 (centres undefined)	OXTR ag 20.3 | OXTR ag confirm 21.9 | V1aR counter 3x inactive
Cc1cc(-c2ccccc2C(=O)O)on1	none
O=C(NC1CCS(=O)(=O)C1)c1ccc2c(c1)OCO2 (centres undefined)	none (no result: TRPML3 agonist, TRPN1 ag)

Screens: PubChem, The Scripps Research Institute Molecular Screening Center
